A short description of test [1]: Cytotoxicity against human HCT116 cells assessed as growth inhibition after 72 hrs by MTT assay. Type of test: functional, cell-based. Conditions: HCT-116, 72 h. In short, it runs like this: (§1)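 Cells were seeded at 2000–3000 per well and pre-incubated 24 h at 37 °C, 5% CO2. A concentration range of compound was then added for 72 h. MTT (5 mg/mL) was added for 3 h, the medium removed, and formazan dissolved in DMSO. Absorbance was read at 550 nm as the viable-cell measure.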
(In general: Tetrazolium assays rely on reduction of a dye to a coloured formazan, in cell work by metabolically active cells.)

Test [2] deals with SW-620. Kind of test: Cytotoxicity against human SW620 cells assessed as growth inhibition after 72 hrs by MTT assay. Type of test: functional, cell-based. The following applies: SW-620, 72 h. In short, it runs like this: as §1
Test [3] deals with A549. Kind of test: Cytotoxicity against human A549 cells assessed as growth inhibition after 72 hrs by MTT assay. The class given is functional, cell-based. Conditions: A549, 72 h. The method, boiled down:
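A549 human lung adenocarcinoma cells were seeded at 2000–3000 cells/well and held 24 h at 37 °C in 5% CO2. They were then exposed to a range of compound concentrations for 72 h at 37 °C. MTT (5 mg/mL stock) was added for 3 h, the medium was removed, formazan was dissolved in DMSO, and absorbance was read at 550 nm.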

Test [4] can be described thus: Cytotoxicity against human Hep3B cells assessed as growth inhibition after 72 hrs by MTT assay. Type of test: functional, cell-based, Hep 3B2. In short, it runs like this: as §1
For test [5], the system named is SJSA-1. Kind of test: Cytotoxicity against human SJSA1 cells assessed as growth inhibition after 72 hrs by MTT assay. The class given is functional, cell-based. Conditions: SJSA-1, 72 h. The method, boiled down:
as §1

The nature of test [6]: Cytotoxicity against human SNU5 cells assessed as growth inhibition after 72 hrs by MTT assay. The class given is functional, cell-based. The following applies: SNU-5, 72 h. The method, boiled down: as §1
In test [7] the test system is HepG2. Kind of test: Cytotoxicity against human HepG2 cells assessed as growth inhibition after 72 hrs by MTT assay. Type of test: functional, cell-based. Conditions: HepG2, 72 h. The method, boiled down:
as §1

The nature of test [8]: Cytotoxicity against human MKN45 cells assessed as growth inhibition after 72 hrs by MTT assay. Type of test: functional, cell-based. The following applies: MKN-45, 72 h. The method, boiled down:
as §1

A short description of test [9]: Cytotoxicity against human SNU16 cells assessed as growth inhibition after 72 hrs by MTT assay. Type of test: functional, cell-based. Conditions: SNU-16, 72 h. In short, it runs like this: as §1
Test [10] is described as follows: Cytotoxicity against human PANC1 cells assessed as growth inhibition after 72 hrs by MTT assay. Type of test: functional, cell-based. Conditions: PANC-1, 72 h. In short, it runs like this: as §1
Test [11] can be described thus: Cytotoxicity against human MHCC97H cells assessed as growth inhibition after 72 hrs by MTT assay. Type of test: functional, cell-based. In short, it runs like this:
as §1

A short description of test [12]: Cell cycle arrest in human HCT116 cells assessed as accumulation at G2/M phase at 10 to 20 nM after 24 hrs by flow cytometric analysis. Type of test: functional, cell-based. The following applies: HCT-116. A general note: A flow cytometer gives signals particle by particle.
Test [13] concerns the target Histone deacetylase 1 (Homo sapiens, UniProt Q13547). Kind of test: Inhibition of recombinant human HDAC1 expressed in baculovirus infected insect High5 cells using Ac-Lys-Tyr-Lys (epsilon-acetyl)-AMC as substrate after 24 hrs by fluorescence assay.
In test [14] the target is Histone deacetylase 3 (Homo sapiens, UniProt O15379). Kind of test: Inhibition of recombinant human HDAC3 expressed in baculovirus infected insect High5 cells using Ac-Lys-Tyr-Lys (epsilon-acetyl)-AMC as substrate after 3 hrs by fluorescence assay.
Sequence of Histone deacetylase 3 (O15379 whole entry): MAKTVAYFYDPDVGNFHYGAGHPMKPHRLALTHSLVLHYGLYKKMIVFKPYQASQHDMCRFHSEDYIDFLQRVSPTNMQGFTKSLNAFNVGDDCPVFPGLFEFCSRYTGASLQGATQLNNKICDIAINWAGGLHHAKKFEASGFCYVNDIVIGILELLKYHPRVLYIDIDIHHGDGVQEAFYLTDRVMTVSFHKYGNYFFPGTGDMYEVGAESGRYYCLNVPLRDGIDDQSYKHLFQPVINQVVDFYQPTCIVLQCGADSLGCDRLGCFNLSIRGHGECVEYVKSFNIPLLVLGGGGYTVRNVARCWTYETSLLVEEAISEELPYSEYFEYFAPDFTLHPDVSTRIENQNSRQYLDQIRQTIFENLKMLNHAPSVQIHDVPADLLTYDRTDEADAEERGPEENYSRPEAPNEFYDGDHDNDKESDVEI
For test [15], the target named is Histone deacetylase 2 (Homo sapiens, UniProt Q92769). Kind of test: Inhibition of recombinant human HDAC2 expressed in baculovirus infected insect High5 cells using Ac-Lys-Tyr-Lys (epsilon-acetyl)-AMC as substrate after 24 hrs by fluorescence assay.
Sequence of Histone deacetylase 2 (Q92769 whole entry): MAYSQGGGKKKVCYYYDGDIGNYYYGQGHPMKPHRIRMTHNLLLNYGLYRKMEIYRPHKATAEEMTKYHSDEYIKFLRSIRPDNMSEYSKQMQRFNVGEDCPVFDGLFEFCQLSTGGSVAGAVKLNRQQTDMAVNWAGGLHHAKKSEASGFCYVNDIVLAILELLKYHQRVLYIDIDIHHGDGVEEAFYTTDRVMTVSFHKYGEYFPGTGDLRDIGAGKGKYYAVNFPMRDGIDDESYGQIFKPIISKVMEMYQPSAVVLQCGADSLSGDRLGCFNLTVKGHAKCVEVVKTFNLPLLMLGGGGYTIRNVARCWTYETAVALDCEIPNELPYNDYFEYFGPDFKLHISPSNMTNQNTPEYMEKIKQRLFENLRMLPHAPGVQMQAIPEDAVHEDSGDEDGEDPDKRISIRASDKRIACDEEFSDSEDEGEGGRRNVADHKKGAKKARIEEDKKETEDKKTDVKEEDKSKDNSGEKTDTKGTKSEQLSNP
Test [16] addresses Tubulin (Homo sapiens) (UniProt P68371+Q9H4B7+P0DPH7+P68366+Q13509+Q71U36+P04350+Q3ZCM7+P07437+P68363+Q9BQE3+Q6PEY2+Q13885+Q9BVA1+Q9BUF5). Kind of test: Inhibition of tubulin (unknown origin) polymerization at 10 uM. Type of test: protein-complex assay.

As usually defined, the IC50 is the midpoint of a concentration-inhibition curve.

Active and inactive are the calls of the source. The calls are words filed in the database; no cut-off is given here. Some results are limits rather than exact numbers.

Sequence of Histone deacetylase 1 (Q13547 whole entry): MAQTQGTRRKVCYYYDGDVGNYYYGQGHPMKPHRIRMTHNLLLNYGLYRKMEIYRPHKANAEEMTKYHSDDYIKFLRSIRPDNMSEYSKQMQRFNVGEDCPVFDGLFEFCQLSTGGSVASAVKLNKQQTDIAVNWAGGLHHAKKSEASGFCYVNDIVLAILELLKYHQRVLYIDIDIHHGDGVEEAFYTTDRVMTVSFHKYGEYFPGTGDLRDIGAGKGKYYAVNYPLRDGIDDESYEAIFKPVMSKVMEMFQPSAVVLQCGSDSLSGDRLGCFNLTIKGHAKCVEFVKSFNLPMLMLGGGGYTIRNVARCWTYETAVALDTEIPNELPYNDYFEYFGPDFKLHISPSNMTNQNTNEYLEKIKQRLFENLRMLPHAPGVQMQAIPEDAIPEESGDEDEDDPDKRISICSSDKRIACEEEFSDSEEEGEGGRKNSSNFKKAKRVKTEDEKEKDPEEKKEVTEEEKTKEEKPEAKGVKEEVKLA

Consider `Nc1ccccc1NC(=O)c1ccc(CNc2nccc(-c3cccnc3)n2)cc1` [MOCETINOSTAT], for which the half-maximal inhibitory concentration (IC50) in [1] worked out at 396 nM; in test [2], 419 nM; in [3] it was 2080 nM; in [4], 823 nM; in test [5], 3620 nM; in test [6], 1010 nM. Moreover, the half-maximal inhibitory concentration (IC50) in test [7] worked out at 876 nM; in test [8] it was 610 nM; in test [9], 142 nM; in [10], 26800 nM; in [11], 4560 nM.
For `COc1cc2c(c(OC)c1OC)-c1ccc(OC)c(=O)cc1[C@@H](NC(C)=O)CC2` [COLCHICINE], the IC50 in [1] was found to be 40 nM; in test [2], 5 nM; in [3] it was 105 nM; in test [4] it was 14 nM; in test [5] it was 8 nM; in [6], 34 nM. In addition, the 50% inhibitory concentration (IC50) is 27 nM in [7]; 2 nM in [8]; 5 nM in test [9]; 21 nM in [10]; more than 50.1 µM in test [13]; more than 50.1 µM in [14]. The 50% inhibitory concentration (IC50) is more than 50.1 µM in test [15] and 110 nM in test [11]. Moreover, in test [12], the outcome was Active.
With `COc1cc2c(c(OC)c1OC)-c1ccc(OC)c(=O)cc1[C@@H](NCc1ccc(C(=O)Nc3cc(-c4cccs4)ccc3N)cc1)CC2`, the IC50 in test [3] was 1040 nM; in [13], 3.32 µM; in test [14] it was 1.47 µM; in test [15] it was 0.27 µM.
In the case of `COc1cc2c(c(OC)c1OC)-c1ccc(OC)c(=O)cc1[C@@H](NCc1ccc(C(=O)Nc3ccccc3N)cc1)CC2`, the half-maximal inhibitory concentration (IC50) in test [1] stood at 5 nM; in [2] it was 2 nM; in test [3], 106 nM; in test [4], 5 nM; in [5], 9 nM; in [6], 14 nM. The half-maximal inhibitory concentration (IC50) was 14 nM in test [7]; 2 nM in test [8]; 2 nM in test [9]; 5 nM in [10]; 12.5 µM in test [13]; 11.2 µM in test [14]. Moreover, the results for the IC50 in [15] and in test [11] were 6.73 µM and 43 nM, respectively. In [16], the inhibition entry was “Active”. The outcome in test [12] was Active.
In the case of `COc1cc2c(c(OC)c1OC)-c1ccc(OC)c(=O)cc1[C@@H](NC(=O)c1cccc(C(=O)Nc3ccccc3N)c1)CC2`, the half-maximal inhibitory concentration (IC50) in test [3] turned out to be 3430 nM; in test [13], 9.62 µM; in test [14] it was 10.8 µM; in test [15] it was 4.91 µM.
In the same order, the values of `COc1cc2c(c(OC)c1OC)-c1ccc(OC)c(=O)cc1[C@@H](NC(=O)c1ccc(C(=O)Nc3ccccc3N)cc1)CC2` are 1620 nM, 15.9 µM, 12.1 µM and 10.4 µM.
As for `COc1cc2c(c(OC)c1OC)-c1ccc(OC)c(=O)cc1[C@@H](NCc1cccc(C(=O)Nc3cc(-c4cccs4)ccc3N)c1)CC2`, the concentration for half-maximal inhibition (IC50) in test [3] worked out at 393 nM; in test [13], 25.5 µM; in test [14], 19.7 µM; in [15], 5.41 µM.
For the molecule `COc1cc2c(c(OC)c1OC)-c1ccc(OC)c(=O)cc1[C@@H](NC(=O)c1cccc(C(=O)Nc3cc(-c4cccs4)ccc3N)c1)CC2`, the half-maximal inhibitory concentration (IC50) in test [1] stood at 39 nM; in test [2], 4 nM; in [3], 2790 nM; in test [4], 10 nM; in test [5] it was 27 nM; in [6] it was 119 nM. Also, the half-inhibitory concentration (IC50) in test [7] worked out at 20 nM; in [8], 2 nM; in test [9], 5 nM; in test [10], 19 nM; in test [13] it was 1.5 µM; in test [14] it was 1.49 µM. In addition, the IC50 in [15] is 0.19 µM; in test [11], 339 nM. In addition, the inhibition entry in test [16] was “Active”. Moreover, the outcome in test [12] was Active.
For the molecule `COc1cc2c(c(OC)c1OC)-c1ccc(OC)c(=O)cc1[C@@H](NC(=O)c1ccc(C(=O)Nc3cc(-c4cccs4)ccc3N)cc1)CC2`, the IC50 in [3] amounted to 740 nM; in test [13], 2.24 µM; in test [14], 1.97 µM; in test [15], 0.38 µM.
In the case of `COc1cc2c(c(OC)c1OC)-c1ccc(OC)c(=O)cc1[C@@H](NCc1cccc(C(=O)Nc3ccccc3N)c1)CC2`, the IC50 is 354 nM in test [3], more than 34.4 µM in test [13], more than 34.4 µM in test [14] and more than 34.4 µM in test [15]. Moreover, the inhibition result in [16] is “Active”.

(Values after ChEMBL document CHEMBL3414494 (Eur J Med Chem, 2015).)
